Assay results from publication PMC3690275 (Journal of medicinal chemistry, 2013).

Key:
INS-1E β-cells = assay: caspase-3/7 assay in INS-1E β-cells; format: cell-based, rat
How it was run: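 Rat INS-1E β-cells co-treated with a cytokine mixture and the test compound over a dose range; caspase-3/7 activity read after 48 h. IC50 is fitted from triplicate dose-responses. Maximum activity is expressed as % rescue from cytokine-induced caspase-3/7 activation. For the cytokine-optimization runs, values are the mean ± standard error of three independent experiments with six replicates each.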

STAT1 = format: cell-based, rat; conditions: co-treatment with IFN-γ, 30 min, immunofluorescence imaging
[1] = thermodynamic solubility assay; format: physicochemical; conditions: PBS pH 7.4, relative to compound 1

fold increase in solubility compared to 1 [1]	Structure (SMILES)	effect on IFN-γ-induced nuclear localization of STAT1 (STAT1)	further results
	C[C@@H]1CN([C@@H](C)CO)C(=O)c2cccc(NC(=O)Nc3cccc4ccccc34)c2O[C@H]1CN(C)S(=O)(=O)c1ccc2c(c1)OCCO2 [Compound 1]	nearly abolished this nuclear localization of STAT1	protective effect in the caspase assay (INS-1E β-cells; condition A: standard concentrations of cytokines): small protective effect; rescue efficacy in the caspase assay (INS-1E β-cells; condition B: IL-1β and TNF-α lowered 20- and 10-fold, IFN-γ increased 4-fold): higher rescue efficacy; reduction of caspase activity (INS-1E β-cells; condition C (IFN-γ 500 ng/mL), INS-1E β-cells, 48 h): 74%
	C[C@@H]1CN([C@@H](C)CO)C(=O)c2cccc(NC(=O)NCc3cccc4ccccc34)c2O[C@H]1CN(C)S(=O)(=O)c1ccc2c(c1)OCCO2 [Compound 7a]	did not inhibit nuclear translocation of STAT1	activity in the caspase assay (in words) (INS-1E β-cells; INS-1E β-cells): inactive
110 fold	C[C@@H]1CN([C@@H](C)CO)C(=O)c2cccc(NC(=O)N(C)c3cccc4ccccc34)c2O[C@H]1CN(C)S(=O)(=O)c1ccc2c(c1)OCCO2 [Compound 7b]		
1400 fold	C[C@@H]1CN([C@@H](C)CO)C(=O)c2cccc(NC(=O)Nc3cccc4ncccc34)c2O[C@H]1CN(C)S(=O)(=O)c1ccc2c(c1)OCCO2 [Compound 7f]		
	C[C@@H]1CN([C@@H](C)CO)C(=O)c2cccc(NC(=O)Nc3cccc4cccnc34)c2O[C@H]1CN(C)S(=O)(=O)c1ccc2c(c1)OCCO2 [Compound 7i, N-(((2R,3R)-5-((S)-1-hydroxypropan-2-yl)-3-methyl-6-oxo-10-(3-(quinolin-8-yl)ureido)-3,4,5,6-tetrahydro-2H-benzo[b][1,5]oxazocin-2-yl)methyl)-N-methyl-2,3-dihydrobenzo[b][1,4]dioxine-6-sulfonamide]	nearly abolished this nuclear localization of STAT1	
